# Experimental data from different studies.
# Each line is one published result; the experiments were not run side by side.
# Target: Serine/threonine-protein kinase 17A (STK17A, Homo sapiens, UniProt Q9UEE5)
# Sequence (Q9UEE5 1-414, as in one of the studies): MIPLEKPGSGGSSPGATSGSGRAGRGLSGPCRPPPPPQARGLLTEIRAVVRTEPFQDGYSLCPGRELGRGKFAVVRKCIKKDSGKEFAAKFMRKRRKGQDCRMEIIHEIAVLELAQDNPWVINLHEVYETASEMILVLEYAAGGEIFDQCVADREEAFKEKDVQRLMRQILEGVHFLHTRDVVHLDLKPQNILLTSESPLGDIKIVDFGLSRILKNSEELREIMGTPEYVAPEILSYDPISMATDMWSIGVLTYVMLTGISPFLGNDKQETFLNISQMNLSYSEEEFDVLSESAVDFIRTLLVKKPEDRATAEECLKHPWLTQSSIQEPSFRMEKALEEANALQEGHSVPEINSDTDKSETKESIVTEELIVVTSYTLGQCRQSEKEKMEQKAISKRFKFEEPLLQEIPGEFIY
SMILES,test,conditions,remaining binding [%]
COc1ncc2cc3ccccc3nc2c1C#N,"cell-free assay, competition with immobilised ligand",5 µM,100
CCN1CCN(Cc2ccc(C(=O)Nc3ccc(C)c(Oc4ccc5c(c4)CC(=O)N5)c3)cc2C(F)(F)F)CC1,"binding, competition with immobilised ligand",1 µM,100
C[C@@H]1CCN(c2nccc(-c3cnn4ncccc34)n2)C1,binding,1 µM,19
Cc1cnc(Nc2ccc(C(=O)N3CCC(N4CCCC4)CC3)cc2)nc1-c1cc2ccccc2s1,"binding, competition with immobilised ligand",1 µM,0.1
CN(C)c1ncc(F)c(-c2cnn3ncccc23)n1,binding,1 µM,95
O=C(NCc1ncc(C(F)(F)F)cc1Cl)c1ccc2c(c1)C1(CCS(=O)(=O)CC1)[C@@H](C1CC1)N2S(=O)(=O)c1ccc(F)cc1,"cell-free assay, competition with immobilised ligand",1 µM,73
CN(c1nccc(-c2cnn3ncccc23)n1)C1CC1,binding,1 µM,100
C=CC(=O)N1CCC(C(=O)NCC(=O)N2CCN(c3nc(-c4cnc(N)nc4C(F)F)nc(N4CCOCC4)n3)CC2)CC1,"binding, competition with immobilised ligand",1 µM,100
COc1ccnn2ncc(-c3ccnc(N(C)C)n3)c12,binding,1 µM,96
O=S(=O)(NC1CCC(c2cc(F)ccc2F)(S(=O)(=O)c2ccc(Cl)cc2)CC1)C(F)(F)F (stereo not shown),"cell-free assay, competition with immobilised ligand",1 µM,86
CN(C)c1nccc(-c2cnn3ncccc23)n1,binding,1 µM,76
O=C(NCCCN1CCOCC1)c1ccc(Nc2nccc(-c3cc4ccccc4s3)n2)cc1,"binding, competition with immobilised ligand",1 µM,0
CN(CCCC(F)(F)F)c1nccc(-c2cnn3ncccc23)n1,binding,1 µM,100
O=C(Nc1cccnn1)N1CCC(=Cc2cccc(Oc3ccc(C(F)(F)F)cn3)c2)CC1,"cell-free assay, competition with immobilised ligand",1 µM,79
COc1cnc(Nc2cccc(S(N)(=O)=O)c2)nc1N1CCN(c2ccccc2)CC1,"binding, competition with immobilised ligand",1 µM,100
O=C(NCCCN1CCOCC1)c1ccc(Nc2ncc(Cl)c(-c3ccc(Cl)s3)n2)cc1,"binding, competition with immobilised ligand",1 µM,0.85
COc1ccc2c(O[C@@H]3C[C@H]4C(=O)N[C@]5(C(=O)O)CC5/C=C\CCCCC[C@H](NC(=O)OC5CCCC5)C(=O)N4C3)cc(-c3csc(NC(=O)C(C)C)n3)nc2c1C (stereo partly shown),"cell-free assay, competition with immobilised ligand",1 µM,99
COc1cnc(Nc2cccc(S(N)(=O)=O)c2)nc1N1CCN(c2ccccc2)C(=O)C1,"binding, competition with immobilised ligand",1 µM,98
C[C@@]1(Cc2ccc(C#N)cc2)C(=O)N(c2cc(Cl)cc(Cl)c2)c2ncc(C(=O)NC3(c4nc(C5CCC5)no4)CC3)n21,"cell-free assay, competition with immobilised ligand",1 µM,91
O=C(NCC1CCOCC1)c1n[nH]cc1NC(=O)c1c(F)cccc1F,"binding, competition with immobilised ligand",1 µM,94
N[C@@H]1CCN(c2nccc(-c3cnn4ncccc34)n2)C1,binding,1 µM,100
COc1cc(-c2cn(C3CCc4c(F)cccc4N(CC(F)(F)F)C3=O)nn2)ccc1-n1cnc(C)c1 (stereo not shown),"cell-free assay, competition with immobilised ligand",1 µM,100
